Source: ChEMBL document CHEMBL1128530, “Alpha- and beta-adrenoceptors: from the gene to the clinic. 1. Molecular biology and adrenoceptor subclassification” (J Med Chem, 1995)
pKi: −log10 of the molar value.

Assays:
[1] = molecular target: T1, Alpha-1D adrenergic receptor (Rattus norvegicus, UniProt P23944); experiment: Binding affinity against Alpha-1D adrenergic receptor, from rat clones.
T1 sequence (P23944 whole entry): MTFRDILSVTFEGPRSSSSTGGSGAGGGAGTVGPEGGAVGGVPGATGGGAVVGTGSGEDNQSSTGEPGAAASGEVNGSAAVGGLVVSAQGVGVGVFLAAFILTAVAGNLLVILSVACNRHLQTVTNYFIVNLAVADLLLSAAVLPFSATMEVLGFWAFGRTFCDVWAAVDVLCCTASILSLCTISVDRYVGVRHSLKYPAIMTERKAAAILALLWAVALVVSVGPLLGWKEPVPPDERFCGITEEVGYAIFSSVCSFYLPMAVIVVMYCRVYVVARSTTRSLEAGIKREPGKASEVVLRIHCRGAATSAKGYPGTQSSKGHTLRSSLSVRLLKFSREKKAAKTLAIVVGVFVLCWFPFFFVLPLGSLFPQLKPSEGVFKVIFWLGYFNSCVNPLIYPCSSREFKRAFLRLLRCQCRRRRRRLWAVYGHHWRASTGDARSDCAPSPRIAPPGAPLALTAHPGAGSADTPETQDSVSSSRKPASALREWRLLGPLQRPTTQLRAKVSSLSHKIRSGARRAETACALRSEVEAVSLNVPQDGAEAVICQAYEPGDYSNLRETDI

[2] = molecular target: T2, Alpha-2C adrenergic receptor (Homo sapiens, UniProt P18825); experiment: Binding affinity against Alpha-2C adrenergic receptor from human clones.
T2 sequence (P18825 whole entry): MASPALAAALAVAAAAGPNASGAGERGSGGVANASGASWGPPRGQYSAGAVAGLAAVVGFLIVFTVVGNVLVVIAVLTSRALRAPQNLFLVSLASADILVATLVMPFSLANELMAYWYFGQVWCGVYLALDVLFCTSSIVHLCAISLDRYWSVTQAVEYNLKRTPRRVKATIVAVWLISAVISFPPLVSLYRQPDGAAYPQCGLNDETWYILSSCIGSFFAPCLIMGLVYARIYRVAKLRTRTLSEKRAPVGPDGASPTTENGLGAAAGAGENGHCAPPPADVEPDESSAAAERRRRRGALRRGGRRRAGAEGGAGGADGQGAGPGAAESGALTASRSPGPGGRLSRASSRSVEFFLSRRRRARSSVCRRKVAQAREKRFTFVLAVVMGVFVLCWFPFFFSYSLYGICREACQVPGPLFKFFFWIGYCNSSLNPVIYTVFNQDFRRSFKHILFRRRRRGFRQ

[3] = molecular target: T3, Alpha-1A adrenergic receptor (Rattus norvegicus, UniProt P43140); experiment: Overall binding displacement in tissues containing only the Alpha-1A adrenergic receptor from rat submaxillary gland
T3 sequence (P43140 whole entry): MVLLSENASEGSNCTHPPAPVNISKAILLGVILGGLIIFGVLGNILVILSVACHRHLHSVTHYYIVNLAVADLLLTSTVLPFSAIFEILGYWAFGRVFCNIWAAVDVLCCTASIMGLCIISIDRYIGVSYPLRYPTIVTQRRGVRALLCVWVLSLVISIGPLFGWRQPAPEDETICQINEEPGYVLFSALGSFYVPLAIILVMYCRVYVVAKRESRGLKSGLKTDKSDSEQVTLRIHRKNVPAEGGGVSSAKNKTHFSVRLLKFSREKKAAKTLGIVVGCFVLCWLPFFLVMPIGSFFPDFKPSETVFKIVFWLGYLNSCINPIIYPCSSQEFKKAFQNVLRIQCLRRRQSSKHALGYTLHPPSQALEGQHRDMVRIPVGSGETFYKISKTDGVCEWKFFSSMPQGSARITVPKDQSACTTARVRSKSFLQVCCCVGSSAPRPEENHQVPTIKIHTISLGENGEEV

[4] = molecular target: T4, Alpha-2B adrenergic receptor (Homo sapiens, UniProt P18089); experiment: Binding affinity against Alpha-2B adrenergic receptor from human clones.
T4 sequence (P18089 whole entry): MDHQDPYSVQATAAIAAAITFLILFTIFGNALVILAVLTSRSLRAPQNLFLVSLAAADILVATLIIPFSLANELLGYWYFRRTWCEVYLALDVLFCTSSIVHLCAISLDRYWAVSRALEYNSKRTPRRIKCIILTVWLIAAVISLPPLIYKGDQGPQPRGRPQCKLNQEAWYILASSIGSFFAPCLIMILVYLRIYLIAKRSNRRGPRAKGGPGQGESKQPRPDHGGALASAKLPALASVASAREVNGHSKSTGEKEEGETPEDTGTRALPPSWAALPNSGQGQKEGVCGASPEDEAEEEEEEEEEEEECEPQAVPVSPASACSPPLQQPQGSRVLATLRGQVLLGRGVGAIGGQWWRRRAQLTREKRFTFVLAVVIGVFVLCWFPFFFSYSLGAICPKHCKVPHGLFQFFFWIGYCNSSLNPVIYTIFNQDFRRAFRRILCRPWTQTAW

[5] = molecular target: T5, Alpha-2A adrenergic receptor (Homo sapiens, UniProt P08913); experiment: The compound was tested for binding affinity against Alpha-2A adrenergic receptor from human clones.
T5 sequence (P08913 whole entry): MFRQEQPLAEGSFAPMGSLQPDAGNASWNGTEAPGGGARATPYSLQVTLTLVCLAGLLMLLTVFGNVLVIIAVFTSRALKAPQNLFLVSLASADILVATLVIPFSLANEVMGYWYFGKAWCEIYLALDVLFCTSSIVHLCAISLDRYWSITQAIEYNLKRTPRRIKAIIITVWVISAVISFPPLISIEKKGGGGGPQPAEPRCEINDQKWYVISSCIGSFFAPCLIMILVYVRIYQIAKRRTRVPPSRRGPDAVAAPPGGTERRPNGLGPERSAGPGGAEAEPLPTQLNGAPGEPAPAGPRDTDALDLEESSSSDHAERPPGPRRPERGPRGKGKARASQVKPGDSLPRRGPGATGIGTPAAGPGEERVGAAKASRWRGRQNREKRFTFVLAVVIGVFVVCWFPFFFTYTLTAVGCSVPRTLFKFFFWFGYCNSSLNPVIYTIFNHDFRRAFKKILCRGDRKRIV
Outline: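 Human α2A-adrenoceptor clone expressed in CHO cells; radioligand binding read out as Ki (nM).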

[6] = molecular target: T6, Alpha-1A adrenergic receptor (Homo sapiens, UniProt P35348); experiment: The compound was tested for binding affinity against Alpha-1A adrenergic receptor from human clones.
T6 sequence (P35348 whole entry): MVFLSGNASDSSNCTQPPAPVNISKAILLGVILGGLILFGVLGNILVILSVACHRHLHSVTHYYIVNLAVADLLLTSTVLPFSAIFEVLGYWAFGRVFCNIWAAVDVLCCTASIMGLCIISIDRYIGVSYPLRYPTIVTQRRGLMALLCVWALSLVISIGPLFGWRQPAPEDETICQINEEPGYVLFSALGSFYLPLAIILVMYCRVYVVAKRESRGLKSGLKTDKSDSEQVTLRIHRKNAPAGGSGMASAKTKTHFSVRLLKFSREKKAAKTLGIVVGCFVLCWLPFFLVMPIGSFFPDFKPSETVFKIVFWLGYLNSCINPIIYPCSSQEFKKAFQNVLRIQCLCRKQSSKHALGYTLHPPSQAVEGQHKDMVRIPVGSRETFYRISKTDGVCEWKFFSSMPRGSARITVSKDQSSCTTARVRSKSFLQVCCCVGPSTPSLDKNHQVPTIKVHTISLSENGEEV

COc1cccc(OC)c1OCCNCC1COc2ccccc2O1 (stereo not given)
pKi [1]: 8.92
pKi [2]: 9.10
pKi [3]: 10.10
pKi [4]: 7.55

COc1ccccc1N1CCN(CCCNc2c(C)c(=O)n(C)c(=O)n2C)CC1
pKi [1]: 6.73
pKi [5]: 6.21
pKi [2]: 6.88
pKi [3]: 9.15
pKi [4]: 6.39
pKi [6]: 8.64

O=C(NC1CCN(CCc2c[nH]c3ccccc23)CC1)c1ccccc1 [INDORAMIN]
pKi [1]: 6.21
pKi [5]: 5.65
pKi [2]: 6.32
pKi [4]: 6.28
pKi [6]: 8.43
